The values below come from ChEMBL document CHEMBL4513216, “Probing the Open Global Health Chemical Diversity Library for Multistage-Active Starting Points for Next-Generation Antimalarials” (ACS Infect Dis, 2020).

The structures appear in SMILES notation.

The nature of this series: Toxicity liver stage against HepG2, at 10uM. Details: test concentration 10 uM, cell line HepG2-A16-CD81EGFP. Particulars: human, HepG2-A16-CD81EGFP cells; read-out: INHIBITION
The format is cell-based. A digest of the protocol: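 Uninfected HepG2-A16-CD81EGFP cells, 3 × 10^3 per well, 1536-well, plated on prespotted compound at 10 μM final, parasite-free screening media added to match infected plates; puromycin 10 μM positive, DMSO 0.5% negative; run in parallel with 48 h PbLuc assay at 37 °C, 5% CO2; viability by CellTiter-Glo luminescence, normalized to controls.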
For `CCOc1nn(CC)cc1-c1nnc(SCc2ccccn2)n1C`, the cytotoxicity at 10 µM is -2.95%.

With `COc1ccc(F)cc1S(=O)(=O)N1CCN(CCn2ccnc2)CC1`, the cytotoxicity at 10 µM is -7.72%.

Consider `Cn1cc(CN2CC3(CCN(Cc4ccsc4)C3)C2)cn1`, for which the cytotoxicity at 10 µM is -0.182%.

Consider `CCS(=O)(=O)N1CC[C@H]2O[C@H](c3nc(C)no3)CC[C@H]21`, for which the cytotoxicity at 10 µM was 6.73%.

As to `CCCOC1Sc2nnc(C)n2N=C1c1ccccc1` (stereo unspecified), the cytotoxicity at 10 µM was found to be 1.57%.

For the compound `CC(=O)N1CCCC1CCc1ccc(Cl)nn1` (stereo unspecified), the cytotoxicity at 10 µM stood at 3.39%.

As for `CN(C)c1cncc(C2CCCN(c3cnccn3)C2)n1` (stereo unspecified), the cytotoxicity at 10 µM was 2.45%.

Regarding `Cc1nc(CN2CCCC(c3cnccn3)C2)cs1` (stereo unspecified), the cytotoxicity at 10 µM is -4.18%.

Regarding `Cn1nc(C2CC2)cc1C(=O)N1CCC(c2nnsc2S(C)(=O)=O)CC1`, the cytotoxicity at 10 µM is -0.81%.

Consider `COc1ccc2c(c1)C(=O)NC1(CC2)CCN(Cc2ccccn2)C1` (stereo unspecified), for which the cytotoxicity at 10 µM is 4.51%.

Turning to `CN(C1CCCN(c2ccccn2)C1)S(=O)(=O)N1CCOCC1` (stereo unspecified), the cytotoxicity at 10 µM amounted to 8.09%.

Take `O=C(c1ccc(=O)[nH]n1)N1CCCC1C1CCCC1` (stereo unspecified): the cytotoxicity at 10 µM was -7.09%.

`NC(=O)N1CCC(NCc2cc(C(F)(F)F)ccc2Cl)CC1`: the cytotoxicity at 10 µM was -0.651%.

For the compound `O=C(CCc1nnc(-c2ccccc2)o1)N1CCCC1c1ccccn1` (stereo unspecified), the cytotoxicity at 10 µM was -5.82%.

`CCc1nnc(CN2CCc3ccc(S(N)(=O)=O)cc32)o1`: the cytotoxicity at 10 µM was determined as 1.41%.

Consider `COC(=O)c1ccoc1CN(C)CC(=O)NC1CCS(=O)(=O)C1` (stereo unspecified), for which the cytotoxicity at 10 µM was -14.2%.

For `Cc1cc(S(=O)(=O)N2CCOCC2C#N)ccc1F` (stereo unspecified), the cytotoxicity at 10 µM is 57.3%.

For `Cc1noc(C)c1CCCNC(=O)Nc1cccc([S+](C)[O-])c1` (stereo unspecified), the cytotoxicity at 10 µM is -0.595%.

As for `CC(C)c1nc2cc(NC(=O)Cn3ccc(=O)[nH]c3=O)ccc2o1`, the cytotoxicity at 10 µM stood at 1.73%.

`CC(NC(=O)N1CCc2ccccc21)c1nncn1C` (stereo unspecified): the cytotoxicity at 10 µM is -5.3%.

`COc1cc(C(C)NCc2c[nH]nc2C)ccc1OCCO` (stereo unspecified): the cytotoxicity at 10 µM was -7.47%.

Regarding `Cc1cccc(OC(C)C(=O)NCC2(N(C)C)CCCC2)c1` (stereo unspecified), the cytotoxicity at 10 µM is -13.4%.

Consider `COCC(NC(=O)c1ccoc1C)c1cccc(C(F)(F)F)c1` (stereo unspecified), for which the cytotoxicity at 10 µM is -5.95%.

Consider `COc1ccc(CNC(=O)NC(C)(CO)C2CC2)c(C(F)(F)F)c1` (stereo unspecified), for which the cytotoxicity at 10 µM turned out to be 8.48%.

Take `O=C(NCCCOCc1ccco1)c1cccnc1N1CCOCC1`: the cytotoxicity at 10 µM was -8.5%.

As to `N#Cc1nccnc1N1CCC(c2nc(C(F)(F)F)c[nH]2)CC1`, the cytotoxicity at 10 µM came to 4.25%.

`COCCCNC(=O)Nc1cccc2ncccc12`: the cytotoxicity at 10 µM was -4.84%.

Consider `NC(=O)CCn1ccc(NC(=O)C2(c3ccc(F)cc3)CCC2)n1`, for which the cytotoxicity at 10 µM was -1.03%.

Take `CCn1c(C)cc(C(=O)NCc2ccc(CS(C)(=O)=O)cc2)c1C`: the cytotoxicity at 10 µM was -16.9%.

In the case of `Cc1cccc(C(=O)N2CCCC2c2c(C)n[nH]c2C)c1` (stereo unspecified), the cytotoxicity at 10 µM was found to be 8.58%.

On to `CC(=O)NCCCSCCOc1cccc(C#N)c1`, for which the cytotoxicity at 10 µM worked out at 11.4%.

In the case of `CCc1nnsc1C(=O)N1CCN(CC(O)CC)CC1` (stereo unspecified), the cytotoxicity at 10 µM was -6.06%.

For `COc1c(C)cnc(CN(C)C(=O)c2cccc(NC(N)=O)c2)c1C`, the cytotoxicity at 10 µM was -8.94%.

For `COc1cccc(F)c1C(C)NC(=O)NCc1cc(C(C)C)no1` (stereo unspecified), the cytotoxicity at 10 µM was found to be 4.25%.

For `O=C(c1c(F)cc(Br)cc1F)N1CCc2cnccc21`, the cytotoxicity at 10 µM was -10.1%.

In the case of `CCc1noc(CN(CC(=O)N2CCCCC2)c2cccc(C)c2)n1`, the cytotoxicity at 10 µM is -6.61%.

For the compound `CCc1nc(CNc2ccc(F)c(F)c2)no1`, the cytotoxicity at 10 µM came out at 5.49%.

`O=C(NC1CC1)[C@@H]1CCO[C@@H]2CCN(Cc3ccco3)C[C@H]21`: the cytotoxicity at 10 µM was -86.6%.

As to `CC(C)Nc1ncnc2c1CCN(C(=O)CC1CCCC1)CC2`, the cytotoxicity at 10 µM is -81.5%.

On to `CC(=O)N1CC[C@H]2OCC[C@@H](C(=O)NCc3ccco3)[C@@H]2C1`, for which the cytotoxicity at 10 µM was -77.4%.

With `CC(C)c1cc(C2CCCN2C(=O)CN2C(=O)OC(C)(C)C2=O)no1` (stereo unspecified), the cytotoxicity at 10 µM was -7.71%.

As for `Cc1cccc(CC(=O)N2CCCC(N(C)CCCN(C)C)C2)c1` (stereo unspecified), the cytotoxicity at 10 µM was -0.655%.

For `COc1cc(CN2CCCC(Nc3cccc(F)c3)C2)cc(Cl)c1O` (stereo unspecified), the cytotoxicity at 10 µM is -0.476%.

For `CC(CO)CN(Cc1ccccc1)Cc1cnc2ccccc2n1` (stereo unspecified), the cytotoxicity at 10 µM came out at 6.6%.

For `COc1cc(C)cc(C(C(=O)O)N(C)Cc2ccon2)c1OC` (stereo unspecified), the cytotoxicity at 10 µM is -3.41%.

For the compound `COc1ccc(F)c(-c2nccn2CCN2CCCC2)c1`, the cytotoxicity at 10 µM was -11.8%.

With `Cc1ccccc1N1CCN(C(=O)Cc2ccc3c(c2)OCO3)CC1=O`, the cytotoxicity at 10 µM was 6.17%.

Consider `CCCc1nc(C(=O)N2CCN(S(=O)(=O)CC)CC2)cs1`, for which the cytotoxicity at 10 µM was -14.5%.

With `CCN1C[C@@H](C(=O)O)[C@H](c2cccc(OC)c2)C1`, the cytotoxicity at 10 µM is -19%.

On to `COc1ncc(CN2CCC3(CCCN(CC4CCC4)C3)C2)cn1` (stereo unspecified), for which the cytotoxicity at 10 µM is -1.95%.

For `c1cn(CCn2cnnc2)c(-c2cc3n(n2)CCCNC3)n1`, the cytotoxicity at 10 µM is -0.309%.

Take `CC(CN(C)Cc1cccc(-n2cccn2)c1)C(F)(F)F` (stereo unspecified): the cytotoxicity at 10 µM is 1.55%.

With `CCC[C@H]1CN(C2CCOCC2)C[C@@H]1NC(=O)CCn1ccnc1C`, the cytotoxicity at 10 µM was 5.78%.

Regarding `CC(c1nccs1)N(C)C(=O)c1cc(CN(C)Cc2ccccc2)on1` (stereo unspecified), the cytotoxicity at 10 µM stood at 12.2%.

For the compound `Cc1nc2c(c(NCC(c3cccnc3)N3CCOCC3)n1)CCNC2` (stereo unspecified), the cytotoxicity at 10 µM was -11.1%.

`CSCCC1c2nc[nH]c2CCN1Cc1[nH]c2ccc(F)cc2c1C` (stereo unspecified): the cytotoxicity at 10 µM is -5.65%.

For the compound `COCCN(Cc1ccccn1)C(=O)C1CCCCCN1C` (stereo unspecified), the cytotoxicity at 10 µM was determined as 6.32%.

For `Cc1cc2[nH]cc(C(=O)N3CCCCC3c3ccc(F)cc3)c(=O)n2n1` (stereo unspecified), the cytotoxicity at 10 µM was 4.19%.

Regarding `CCc1cnc(N2CCCC(CCC(N)=O)C2)nc1` (stereo unspecified), the cytotoxicity at 10 µM came out at 2.25%.

On to `CCc1nnc(CN2CCC3(CC2)Nc2ccccc2NC3=O)o1`, for which the cytotoxicity at 10 µM was -6.96%.

With `Cc1ccc2c(c1)OC(C)(C)CC2NC(=O)C1CCN(C)CC1` (stereo unspecified), the cytotoxicity at 10 µM was -1.71%.

Take `CN(Cc1ccc(-n2cncn2)cc1)Cc1ncc[nH]1`: the cytotoxicity at 10 µM is 4.67%.

For `COCCN1CCC2(CCC1=O)CN(C1CCOCC1)CCN2C` (stereo unspecified), the cytotoxicity at 10 µM is 0.0227%.

Take `CCN(Cc1noc(C)n1)C(=O)CC1C(=O)NCCN1CC(C)(C)C` (stereo unspecified): the cytotoxicity at 10 µM came out at 2.78%.

For the compound `Cn1nccc1C(=O)N1CCC(n2cc(-c3ccsc3)nn2)CC1`, the cytotoxicity at 10 µM was -3.44%.

On to `O=C(c1ccsc1)N1C[C@@H](CN2CCCC2)[C@@H](CO)C1`, for which the cytotoxicity at 10 µM turned out to be 15.2%.

Turning to `COc1ccccc1OCc1cc(C(=O)N2CC=CC2C(C)C)n[nH]1` (stereo unspecified), the cytotoxicity at 10 µM is -2.72%.

Turning to `Cc1cccc(CN2CCc3c(nc(N4CCCCC4C)[nH]c3=O)C2)n1` (stereo unspecified), the cytotoxicity at 10 µM was -0.336%.

Regarding `Cc1cc(C(=O)N2CCCC(C)C2)ccc1NCc1nc(C(C)C)no1` (stereo unspecified), the cytotoxicity at 10 µM is -9.84%.

For `CNC(=O)c1ccc(C(=O)N2CCCC(n3ccnc3)C2)cn1` (stereo unspecified), the cytotoxicity at 10 µM was -8.89%.

Consider `CCCOCC(=O)NS(=O)(=O)c1ccc2c(c1)OCCO2`, for which the cytotoxicity at 10 µM is -6.46%.

Regarding `CSc1nccn1-c1cccc(C(=O)NCC(F)(F)F)c1`, the cytotoxicity at 10 µM is -0.312%.

As to `CCOC(=O)c1sc2ccsc2c1CNC(=O)C(C)OC` (stereo unspecified), the cytotoxicity at 10 µM is -4.07%.

With `Cc1noc(Cl)c1CC(=O)N1CCC(Nc2cccnn2)CC1`, the cytotoxicity at 10 µM was -4.72%.

`CCn1cc(NC(=O)C2CCN(Cc3noc(C4CC4)n3)CC2)cn1`: the cytotoxicity at 10 µM was -1.41%.

Take `CCc1noc(CN2CCCC(Cn3nc(C)nc3C)C2)n1` (stereo unspecified): the cytotoxicity at 10 µM was -6.31%.

Turning to `CCC(C)(C)NC(=O)CN(C)C(c1cccc(F)c1)c1ccccn1` (stereo unspecified), the cytotoxicity at 10 µM was -3.15%.

On to `CC(=O)NCCc1ccc(C(=O)N2CCCC2c2cnn(C)c2)cc1` (stereo unspecified), for which the cytotoxicity at 10 µM was -4.74%.

On to `Cc1nc(-c2ccccc2)sc1C(=O)NCCNc1ncccn1`, for which the cytotoxicity at 10 µM amounted to 0.273%.

`COCCCNC(=O)CN(C)C(=O)c1cc(C)sc1C`: the cytotoxicity at 10 µM was -2.58%.

For the compound `NC(=O)c1csc(C(=O)N2CCCCC2Cn2cccn2)c1` (stereo unspecified), the cytotoxicity at 10 µM is -3.56%.

Regarding `O=C(C1CCCCN1Cc1nc(-c2ccco2)no1)N1CCCC1` (stereo unspecified), the cytotoxicity at 10 µM is -4.64%.

`O=C(NCCn1ccnc1)N1CCCC1c1ccsc1` (stereo unspecified): the cytotoxicity at 10 µM was -6.05%.

With `CCC1CN(c2nnc(C)c(C)c2C#N)CCO1` (stereo unspecified), the cytotoxicity at 10 µM is -0.678%.

On to `Cc1nnc(N2CCOC(Cn3cccn3)C2)c(C#N)c1C` (stereo unspecified), for which the cytotoxicity at 10 µM was -8.47%.

For the compound `C=C(Cl)CN1CCC(C(=O)c2cc(F)ccc2F)CC1`, the cytotoxicity at 10 µM is -7.26%.

Regarding `CCc1n[nH]c(C2CN(C(=O)c3nc(C)n4ccccc34)CCO2)n1` (stereo unspecified), the cytotoxicity at 10 µM is -11.2%.

For the compound `Cn1cc([C@@H]2CN(S(=O)(=O)c3ccccc3F)C[C@H]2N)c2ccncc21`, the cytotoxicity at 10 µM worked out at 6.13%.

As for `CN1CCC2(CC1)CN(C(=O)c1cnccn1)Cc1ccccc12`, the cytotoxicity at 10 µM is -82.2%.

Take `Cc1nc(CO[C@H]2CN(Cc3cccs3)[C@@H]3COC[C@H]23)cs1`: the cytotoxicity at 10 µM is -2.19%.

Consider `Cc1cnc(N2CC[C@@H]3O[C@@H](COCC(=O)N(C)C)CC[C@@H]32)nc1`, for which the cytotoxicity at 10 µM was 0.0508%.

`CN1CCN(CCO)C(=O)C12CCN(Cc1ccsc1)CC2`: the cytotoxicity at 10 µM is 3.66%.

With `CCn1ncc2c1CN(C(=O)Cc1ccccn1)CC2COC` (stereo unspecified), the cytotoxicity at 10 µM is -70.7%.

For the compound `Cc1oncc1C(=O)N1CC[C@H]2[C@@H]1CCC(=O)N2c1cccnc1`, the cytotoxicity at 10 µM is -76.3%.

On to `O=S(=O)(C1CC1)N1CC[C@]2(C[C@@H](Oc3ncccc3F)CO2)C1`, for which the cytotoxicity at 10 µM is -74.1%.

For the compound `Cc1cc(C(=O)N2C[C@@H]3CC[C@H]2CN(C)C3)ccc1Cl`, the cytotoxicity at 10 µM was -8.23%.
